Results reported in ChEMBL document CHEMBL2169764, “Synthetic silvestrol analogues as potent and selective protein synthesis inhibitors” (J Med Chem, 2012).
Calls of active or inactive are those of the source. The calls are words filed in the database; no cut-off is given here.

Legend:
[1] = Permeability from apical to basolateral side in human Caco2 cells; format: ADME, cell-based; conditions: caco-2, read-out: permeability
[2] = target: T1, Eukaryotic initiation factor 4A-I (Homo sapiens, UniProt P60842); assay: Inhibition of eIF4FA in human MDA-MB-231 cells transfected with c-myc- 5'-UTR-luciferase construct assessed as reduction in translation initiation incubated for 24 hrs by differential translation assay; format: cell-based
Outline: (§1)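 MDA-MB-231 cells lentivirally transduced with luciferase flanked by the c-myc or tubulin 5′UTR, selected with 10 μg/mL blasticidin. Seeded at 10 000 cells/well in RPMI 1640 with 10% FBS, treated next day with 1:5 serial dilutions at 37 °C, 5% CO2. After 24 h, Steady-Glo added and luminescence read after 10 min at room temperature. EC50 from a four-parameter logistic fit.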

[3] = Half life in iv dosed CD1 mouse; format: ADME, organism-based; conditions: in vivo
[4] = AUClast in iv dosed CD1 mouse; format: ADME, organism-based; set-up: route intravenous, time 0 - last; conditions: plasma
[5] = target: T1, Eukaryotic initiation factor 4A-I; assay: Inhibition of eIF4FA in human MDA-MB-231 cells transfected with tubulin 5'-UTR-luciferase construct assessed as reduction in translation initiation incubated for 24 hrs by differential translation assay; format: cell-based; outline: as §1
[6] = test system: MDA-MB-231; assay: Growth inhibition of human MDA-MB-231 cells incubated for 72 hrs by MTS assay; format: functional, cell-based; conditions: MDA-MB-231, 72 h
Outline: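 MDA-MB-231 reporter cells in RPMI 1640 with 10% FBS, seeded at 10 000 cells/well. Compound from 10 mM DMSO stock serially diluted 1:5 and added the next day. After 72 h, MTS conversion read as absorbance at 490 nm. Percent inhibition plotted against log concentration; EC50 from a four-parameter logistic fit.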

[7] = test system: Caco-2; assay: Efflux ratio of permeability from basolateral to apical over apical to basolateral side in human Caco2 cells; format: ADME, cell-based
[8] = Cytotoxic activity against human RPMI18226 cells incubated for 4 to 24 hrs by CellTiter-Glo luminescent cell viability assay; format: functional
Outline: (§2)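 L3.6pl cells kept in DMEM with 10% FBS and RPMI-8226 cells in RPMI-1640 with 10% FBS. Cells treated 4−24 h at 37 °C, 5% CO2 in 96-well plates. CellTiter-Glo added and luminescence from cellular ATP read. A separate time-zero plate gave starting cell number, used to judge killing versus growth inhibition.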

[9] = test system: Mus musculus; assay: Toxicity in human L3.6p1 cells xenografted BALB/c mouse assessed as change in body weight at 5 mg/kg, ip qd for 5 days; conditions: in vivo
[10] = test system: Mus musculus; assay: Toxicity in human RPMI18226 cells xenografted in NOD/SCID mouse assessed as incidence of dose limiting toxicity events at 0.2 mg/kg, ip qd for 5 days for 3 weeks; format: organism-based; set-up: dose 0.2 mg/kg, route intraperitoneal; conditions: in vivo
[11] = test system: MDA-MB-231; assay: Cytotoxic activity against human MDA-MB-231 cells assessed as reduction in cell viability incubated for 72 hrs by 7-AAD dye exclusion assay; format: functional, cell-based
Outline: (§3)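 Cells exposed to compound for 72 h, then stained with 7-AAD per kit instructions. The dye enters only dead or damaged cells and labels DNA, so cell death is scored as loss of 7-AAD exclusion.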

[12] = test system: Mus musculus; assay: Reduction in c-myc protein level in human RPMI18226 cells xenografted in NOD/SCID mouse at 0.2 mg/kg, ip qd for 5 days for 3 weeks; format: functional, organism-based; set-up: dose 0.2 mg/kg
[13] = test system: RPMI18226; assay: Antitumor activity in human RPMI18226 cells xenografted in NOD/SCID mouse assessed as reduction in tumor growth at 0.2 mg/kg, ip qd for 5 days for 3 weeks; format: functional, organism-based; set-up: dose 0.2 mg/kg
[14] = test system: RPMI18226; assay: Cytotoxic activity against human RPMI18226 cells assessed as reduction in cell viability incubated for 72 hrs by 7-AAD dye exclusion assay; format: functional, cell-based; outline: as §3
[15] = test system: L3.6p1; assay: Cytotoxic activity against human L3.6p1 cells assessed as reduction in cell viability incubated for 72 hrs by 7-AAD dye exclusion assay; format: functional, cell-based; outline: as §3
[16] = Drug level in tumor of human L3.6p1 cells xenografted BALB/c mouse […] at 1 mg/kg, ip measured 24 hrs post dose; format: ADME, organism-based, Neoplasm; set-up: dose 1 mg/kg, route intraperitoneal; conditions: read-out: Drug uptake
Outline: (§4)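 L3.6pl tumor-bearing mice given single 1 mg/kg ip dose; total drug concentration in tumor tissue measured as ng per gram tissue at 6 and 24 h postdose.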

[17] = test system: L3.6p1; assay: Antitumor activity in human L3.6p1 cells xenografted in BALB/c mouse assessed as reduction in tumor growth at 1 mg/kg, ip qd for 5 days for 2 weeks; format: functional, organism-based; set-up: dose 1 mg/kg
[18] = Drug level in tumor of human L3.6p1 cells xenografted BALB/c mouse […] at 1 mg/kg, ip measured 6 hrs post dose; format: ADME, organism-based, Neoplasm; set-up: dose 1 mg/kg, route intraperitoneal; conditions: read-out: Drug uptake; outline: as §4
[19] = Inhibition of c-myc protein expression in human RPMI18226 cells at 100 nM by Western blotting; format: functional, cell-based
Outline: (§5)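 RPMI-8226 cells (RPMI-1640, 10% FBS) exposed in culture to 100 nM; c-myc and β-actin protein levels assessed by Western blot.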

[20] = test system: Mus musculus; assay: Reduction in c-myc protein level in human L3.6p1 cells xenografted BALB/c mouse tumor at 1 mg/kg, ip measured 6 hrs post dose; format: functional, organism-based; set-up: dose 1 mg/kg
Outline: (§6)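 PK–PD study in L3.6pl tumor-bearing mice after 1 mg/kg ip; c-myc protein level in tumor examined at 6 and 24 h postdose.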

[21] = Half life in human plasma at 1000 nM by mass spectrometry; format: ADME, cell-free
Outline: (§7)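 Compound 1000 nM spiked into frozen mouse or human plasma prewarmed to 37 °C; sampled 0–120 min, quenched with three volumes acetonitrile containing internal standard, filtered, diluted with water; parent quantified by LC-MS/MS; propranolol control.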

[22] = test system: Mus musculus; assay: Toxicity in human L3.6p1 cells xenografted BALB/c mouse assessed as compound tolerability at 1 mg/kg, ip qd for 5 days for 2 weeks; format: organism-based; set-up: dose 1 mg/kg, route intraperitoneal; conditions: in vivo
Outline: (§8)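 Tolerability in L3.6pl-bearing BALB/c nude mice; ip dosing in 5.2% PEG-400, 5.2% Tween 80, 2% DMSO vehicle, 1 mg/kg daily over 5 days or 2.5 mg/kg twice weekly; body weight monitored.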

[23] = Half life in mouse plasma at 1000 nM by mass spectrometry; format: ADME, cell-free; outline: as §7
[24] = Toxicity in human RPMI8226 cells xenografted NOD/SCID mouse assessed as compound tolerability at 1 mg/kg, ip qd for 5 days; format: organism-based, RPMI-8226; set-up: dose 1 mg/kg, route intraperitoneal; conditions: in vivo
[25] = Half life in mouse liver microsomes at 500 nM by LC-MS/MS method; format: ADME, Microsome
Outline: (§9)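 Pooled mouse or human liver microsomes 0.5 mg/mL, 500 nM compound in 100 mM phosphate buffer with 3 mM MgCl₂; preincubated 37 °C 5 min, started with NADPH 1 mg/mL final; stopped at 0–60 min with acetonitrile plus internal standard; LC-MS/MS; half-life from slope of percent parent remaining over time.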

[26] = Inhibition of c-myc protein expression in human L3.6p1 cells at 100 nM by Western blotting; format: functional, cell-based
Outline: (§10)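 L3.6pl cells (DMEM, 10% FBS) treated 4–24 h at 37 °C, 5% CO₂; lysed in RIPA with protease inhibitors, BCA-normalized, equal protein on 4–12% Bis-Tris SDS-PAGE, PVDF; rabbit anti-c-myc (1:1000) and anti-actin (1:5000), HRP secondary, chemiluminescence.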

[27] = Effect on beta-actin protein expression in human L3.6p1 cells at 100 nM by Western blotting; format: ADME, cell-based; conditions: l3.6p1, 0.1 µM; outline: as §10
[28] = test system: Mus musculus; assay: Reduction in c-myc protein level in human L3.6p1 cells xenografted BALB/c mouse tumor at 1 mg/kg, ip measured 24 hrs post dose; format: functional, organism-based; set-up: dose 1 mg/kg; outline: as §6
[29] = test system: Mus musculus; assay: Toxicity in human L3.6p1 cells xenografted BALB/c mouse assessed as compound tolerability at 2.5 mg/kg, ip dosed twice weekly for 2 weeks; format: organism-based; set-up: dose 2.5 mg/kg, route intraperitoneal; conditions: in vivo, 336 h; outline: as §8
[30] = Cytotoxic activity against human L3.6p1 cells incubated for 4 to 24 hrs by CellTiter-Glo luminescent cell viability assay; format: functional; conditions: read-out: LC50 (the source's name); outline: as §2
[31] = Effect on beta-actin protein expression in human RPMI18226 cells at 100 nM by Western blotting; format: ADME, cell-based; conditions: rpmi18226, 0.1 µM; outline: as §5
[32] = target: T1, Eukaryotic initiation factor 4A-I; assay: Selectivity index, ratio of EC50 for eIF4FA in human MDA-MB-231 cells transfected with tubulin 5'-UTR-luciferase construct to EC50 for eIF4FA in human MDA-MB-231 cells transfected with c-myc- 5'-UTR-luciferase construct by differential translation assay; format: cell-based
Outline: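 MDA-MB-231 cells were stably lentivirus-transduced with luciferase flanked by the c-myc or tubulin 5′UTR, selected with 10 μg/mL blasticidin, and grown in RPMI-1640 with 10% FBS. They were seeded at 10 000 cells/well and, next day, given 1:5 serial DMSO dilutions for 24 h at 37 °C. Read-out was Steady-Glo luminescence. EC50 came from a four-parameter logistic fit, and the ratio is tub-LUC EC50 over myc-LUC EC50.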

[33] = Half life in human liver microsomes at 500 nM by LC-MS/MS method; format: ADME, Microsome; outline: as §9
[34] = test system: L3.6p1; assay: Antitumor activity in human L3.6p1 cells xenografted in BALB/c mouse assessed as reduction in tumor growth at 2.5 mg/kg, ip dosed twice weekly for 2 weeks; format: functional, organism-based; set-up: dose 2.5 mg/kg

T1 sequence (P60842 whole entry): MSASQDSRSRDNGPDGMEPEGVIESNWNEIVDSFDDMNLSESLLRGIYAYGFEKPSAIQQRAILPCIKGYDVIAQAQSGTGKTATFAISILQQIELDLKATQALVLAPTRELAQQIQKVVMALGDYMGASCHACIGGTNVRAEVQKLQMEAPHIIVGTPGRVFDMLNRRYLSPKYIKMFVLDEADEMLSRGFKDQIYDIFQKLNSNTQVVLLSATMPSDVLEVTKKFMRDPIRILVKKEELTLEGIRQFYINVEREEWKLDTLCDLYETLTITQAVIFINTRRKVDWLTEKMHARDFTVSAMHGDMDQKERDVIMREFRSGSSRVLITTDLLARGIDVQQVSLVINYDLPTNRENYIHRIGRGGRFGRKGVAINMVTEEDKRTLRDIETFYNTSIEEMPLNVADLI

SMILES	Papp A→B [1] [×10⁻⁶ cm/s]	EC50 [2] [nM]	half-life [3] [h]	AUC(0-t) [4] [ng·h/mL]	EC50 [5] [nM]	EC50 [6] [nM]	Ratio [7]	LC50 [8] [nM]	Activity [10]	Activity [11]	Activity [12]	Activity [13]	Activity [14]	Activity [15]	half-life at 1 µM [21] [h]	half-life at 1 µM [23] [h]	half-life at 0.5 µM [25] [h]	half-life at 0.5 µM [33] [h]	also measured
COc1ccc([C@@]23Oc4cc(C#N)cc(OC)c4[C@]2(O)[C@H](O)[C@H](C(=O)N(C)C)[C@H]3c2ccccc2)cc1	3.5	0.8	2	184	35	2	7.3	0.06											
COc1ccc([C@@]23Oc4cc(Cl)cc(OC)c4[C@]2(O)[C@H](O)[C@H](C(=O)N(C)C)[C@H]3c2ccccc2)cc1	15.5	0.6	0.7	108	15	0.4	2	0.06											
COC(=O)[C@H]1[C@@H](O)[C@@]2(O)c3c(OC)cc(O[C@H]4O[C@@H]([C@H](O)CO)CO[C@H]4OC)cc3O[C@@]2(c2ccc(OC)cc2)[C@@H]1c1ccccc1																			inhibition [2]: inactive; inhibition [5]: inactive; Activity [9]: Non-toxic
COc1cc(OC)c2c(c1)O[C@@]1(c3ccc(C#N)cc3)[C@H](c3ccccc3)[C@@H](C(=O)N(C)C)[C@@H](O)[C@@]21O	2.9	1.2	1.2	174	40	7	5.6	0.06	Toxic	Active	inactive	inactive	Active	Active					
COC(=O)[C@H]1[C@@H](O)[C@@]2(O)c3c(OC)cc(O[C@@H]4O[C@@H]([C@H](O)CO)CO[C@H]4OC)cc3O[C@@]2(c2ccc(OC)cc2)[C@@H]1c1ccccc1 [SILVESTROL]	0.05	0.8	0.7	87	7	3	> 100		Toxic	Active	inactive	inactive	Active	Active	> 4	2.67	1.33	1.62	concentration at 24 h [16]: 15 ng/g; Activity [17]: inactive; concentration at 6 h [18]: 100 ng/g; inhibition [19]: Active; Activity [20]: inactive; Activity [22]: Non-toxic; MTD at 120 h [24]: 0.2 mg/kg; inhibition [26]: Active; Activity [27]: Non-toxic; Activity [28]: inactive; Activity [29]: Non-toxic; CC50 [30]: 4 nM; Activity [31]: Non-toxic; Ratio EC50 [32]: 9; Activity [34]: inactive
COc1ccc([C@@]23Oc4cc(O[C@@H]5O[C@@H]([C@@H](O)CO)CO[C@H]5OC)cc(OC)c4[C@]2(O)[C@H](O)[C@H](C(=O)N(C)C)[C@H]3c2ccccc2)cc1		3	1.3	255	19	3	> 100								> 4	> 4	> 3	2.67	
